In ChEMBL document CHEMBL3259808, “Optimization of antitrypanosomatid agents: identification of nonmutagenic drug candidates with in vivo activity” (J Med Chem, 2014):
Active and inactive are the calls of the source. The calls are words filed in the database; no cut-off is given here.

Key:
Trypanosoma cruzi [1] = test: Antitrypanosomal activity against Trypanosoma cruzi Dm 28c epimastigotes assessed as growth inhibition after 5 days; type: functional, organism-based; details: 120 h
Trypanosoma cruzi [2] = test: Antitrypanosomal activity against Trypanosoma cruzi Sylvio X-10 amastigotes infected in African green monkey Vero cells assessed as eradication of amastigotes at 5 uM after 5 days by optical microscopic analysis; type: functional, organism-based; details: in the assay text read “after 72 hrs” for “after 5 days”
Summary of the method: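 VERO cells infected with Sylvio X-10 parasites were treated with 5 μM compound and examined by optic microscopy after 72 h of incubation for intracellular amastigotes and trypomastigotes.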

Salmonella typhimurium [3] = test: Mutagenic activity in Salmonella typhimurium TA100 at 0.06 to 5 ug/plate by Ames test in presence of mouse liver S9 fraction; type: toxicity, organism-based; details: salmonella enterica subsp. enterica serovar typhimurium
Summary of the method: (§1)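 Plate-incorporation Ames test on minimal glucose agar with 500 μL Aroclor-treated mouse liver S9 added. DMSO solutions were tested at five consecutive 3-fold dilutions from the highest non-toxic dose, in triplicate, with a DMSO negative control. Revertants were counted manually; a compound was scored mutagenic when revertants were at least twice the negative control for two or more consecutive doses.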

[4] = Stability of the compound in aqueous solution assessed as compound remaining at 1 mM at pH 7.4 after 1 hr by TLC analysis; type: physicochemical; details: aqueous solution, pH 7.4; read-out: Stability
Summary of the method: (§2)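 DMSO stocks diluted to final 1 mM in KCl·HCl pH 1.0, citrate pH 6.0, Tris·HCl pH 7.4 or borax·HCl pH 9.0 buffer. Incubated 1 h at 37 °C, then ethyl acetate extracts checked by TLC for decomposition products.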

Salmonella typhimurium [5] = test: Mutagenic activity in Salmonella typhimurium TA1535 at 0.06 to 5 ug/plate by Ames test in presence of mouse liver S9 fraction; type: toxicity, organism-based; details: salmonella enterica subsp. enterica serovar typhimurium; summary of the method: as §1
[6] = Stability of the compound in aqueous solution assessed as compound remaining at 1 mM at pH 6 after 1 hr by TLC analysis; type: physicochemical; details: aqueous solution, pH 6; read-out: Stability; summary of the method: as §2
[7] = Stability of the compound in aqueous solution assessed as compound remaining at 1 mM at pH 9 after 1 hr by TLC analysis; type: physicochemical; details: aqueous solution, pH 9; read-out: Stability; summary of the method: as §2
[8] = Stability of the compound in aqueous solution assessed as compound remaining at 1 mM at pH 1 after 1 hr by TLC analysis; type: physicochemical; details: read-out: Stability; summary of the method: as §2
Salmonella typhimurium [9] = test: Mutagenic activity in Salmonella typhimurium TA100 at 0.06 to 5 ug/plate by Ames test; type: toxicity, organism-based; details: salmonella enterica subsp. enterica serovar typhimurium
Summary of the method: (§3)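 Direct plate incubation on minimal glucose agar (Vogel-Bonner E). Compound toxicity to the bacteria was checked first. DMSO solutions were tested at five consecutive 3-fold dilutions, starting from the highest non-toxic dose, in triplicate, without metabolic activation. DMSO served as negative control. Revertants were counted manually; mutagenic = revertants at least double the negative control at two or more consecutive doses.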

Salmonella typhimurium [10] = test: Mutagenic activity in Salmonella typhimurium TA102 at 0.06 to 5 ug/plate by Ames test in presence of mouse liver S9 fraction; type: toxicity, organism-based; details: salmonella enterica subsp. enterica serovar typhimurium; summary of the method: as §1
Salmonella typhimurium [11] = test: Mutagenic activity in Salmonella typhimurium TA1537 at 0.06 to 5 ug/plate by Ames test in presence of mouse liver S9 fraction; type: toxicity, organism-based; details: salmonella enterica subsp. enterica serovar typhimurium; summary of the method: as §1
Salmonella typhimurium [12] = test: Mutagenic activity in Salmonella typhimurium TA1537 at 0.06 to 5 ug/plate by Ames test; type: toxicity, organism-based; details: salmonella enterica subsp. enterica serovar typhimurium; summary of the method: as §3
Salmonella typhimurium [13] = test: Mutagenic activity in Salmonella typhimurium TA1535 at 0.06 to 5 ug/plate by Ames test; type: toxicity, organism-based; details: salmonella enterica subsp. enterica serovar typhimurium; summary of the method: as §3
Salmonella typhimurium [14] = test: Mutagenic activity in Salmonella typhimurium TA98 at 3.1 to 250 ug/plate by Ames test; type: toxicity, organism-based; details: salmonella enterica subsp. enterica serovar typhimurium
Summary of the method: (§4)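 Ames plate-incorporation assay with S. typhimurium TA98 in Vogel-Bonner E minimal glucose agar. Toxicity toward the bacteria was checked first. DMSO solutions were run in triplicate at five consecutive third-dilutions, starting at the highest non-toxic dose. Positive controls were 4-nitro-o-phenylenediamine (20.0 μg/plate) and 2-aminofluorene (10.0 μg/plate); DMSO was the negative control. Revertants were counted manually. A compound was called mutagenic when revertants were at least twice the negative control at two or more consecutive doses.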

Trypanosoma cruzi [15] = test: Antitrypanosomal activity against Trypanosoma cruzi Tulahuen 2 epimastigotes assessed as growth inhibition after 5 days; type: functional, organism-based; details: Trypanosoma cruzi, Tulahuen 2, 120 h
Summary of the method: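 Epimastigotes were grown axenically at 28 °C in BHI-tryptose with 5% FBS and seeded from a 5–7 day culture at 1 × 10⁶ cells/mL. Drug from a DMSO stock was added (final DMSO ≤0.4%; the control contained 0.4% DMSO). Duplicates were run. A600 was read at day 5, and % inhibition was calculated relative to day-0 and control readings. IC50 = concentration that halves the absorbance ratio.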

[16] = Selectivity index, ratio of IC50 for human RBC to IC50 for Trypanosoma cruzi Sylvio X-10 amastigotes
Summary of the method: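 Hemolysis: washed human erythrocytes (2% w/v in PBS) incubated 24 h at 37 °C with compound at final 50, 100 and 200 μM. Ten replicates per concentration. Hemoglobin release read at 405 nm against water lysis as 100%; amphotericin B 1.5 μM was the positive control. SI = IC50 red cells / parasite IC50 (Sylvio X-10 amastigotes or Tulahuen 2 epimastigotes).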

[17] = Selectivity index, ratio of IC50 for African green monkey Vero cells to IC50 for Trypanosoma cruzi Sylvio X-10 amastigotes; type: toxicity, cell-based; details: read-out: Ratio IC50
Summary of the method: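 VERO cytotoxicity: cells exposed 48 h at 37 °C, 5% CO2 to serial dilutions from a maximum of 2000 μM (DMSO stocks; DMSO <0.1% control); growth inhibition read by MTT at 570 nm. Amastigote IC50: Sylvio X-10-infected VERO cells, five doses, infected cells counted among 300 (Giemsa), quadruplicate, three experiments, sigmoidal fit. SI = IC50 VERO / IC50 amastigote.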

Trypanosoma cruzi [18] = test: Antitrypanosomal activity against Trypanosoma cruzi Sylvio X-10 amastigotes infected in African green monkey Vero cells assessed as eradication of amastigotes after 5 days by Giemsa staining-based assay; type: functional, organism-based; details: Sylvio X-10, Vero, 120 h
Summary of the method: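 VERO cells in RPMI 1640 with 10% hiFCS were allowed to adhere for 24 h at 37 °C in 5% CO₂, then infected with tissue-derived trypomastigotes at 10:1. Free parasites were washed off after 24 h, and cultures were treated at five compound doses (text gives 72 h / 5 days). Cultures were methanol-fixed and Giemsa-stained, and infected cells were counted among 300. Quadruplicates were run in three independent experiments. IC50/IC90 were obtained by sigmoidal regression.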

Salmonella typhimurium [19] = test: Mutagenic activity in Salmonella typhimurium TA98 at 3.1 to 250 ug/plate by Ames test in presence of mouse liver S9 fraction; type: toxicity, organism-based; details: salmonella enterica subsp. enterica serovar typhimurium; summary of the method: as §4
[20] = Stability of the compound in eumulgin HRE 40, sodium oleate, soya phosphatidylcholine, cholesterol, and phosphate buffer at pH 7.4 at 4 degC; type: physicochemical
Summary of the method: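 Storage stability of the compound in vehicle V2, a microemulsion of surfactant (Eumulgin HRE 40/sodium oleate/soya phosphatidylcholine, 10%), cholesterol oil phase (10%) and pH 7.4 phosphate buffer (80%), followed over 1 week at 4 °C.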

Salmonella typhimurium [21] = test: Mutagenic activity in Salmonella typhimurium TA102 at 0.06 to 5 ug/plate by Ames test; type: toxicity, organism-based; details: salmonella enterica subsp. enterica serovar typhimurium; summary of the method: as §3
[22] = Selectivity index, ratio of IC50 for mouse J774.1 cells to IC50 for Trypanosoma cruzi Sylvio X-10 amastigotes; type: toxicity; details: read-out: Ratio IC50
Summary of the method: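 J774.1 macrophages grown in DMEM with 10% heat-inactivated FCS and allowed to attach 48 h, then exposed 48 h at 37 °C to 12.5–400.0 μM. Triplicates. MTT 0.1 mg/mL for 3 h, read at 560 nm; IC50 by linear regression against the solvent control. SI = IC50 J774.1 / parasite IC50 (Sylvio X-10 amastigotes or Tulahuen 2 epimastigotes, the latter measured by A600 growth inhibition at day 5).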

IC50 (Trypanosoma cruzi [1]): 4 µM
remaining at 1 h, 1000 µM [4]: > 95%
remaining at 1 h, 1000 µM [6]: > 95%
remaining at 1 h, 1000 µM [7]: > 95%
remaining at 1 h, 1000 µM [8]: 90%
IC50 (Trypanosoma cruzi [15]): 3.2 µM
IC50 (Trypanosoma cruzi [18]): < 0.24 µM
Stability [20]: Stable
SMILES: Br.C=CCn1c(-c2ccccc2)cs\c1=N/N=C/C=C/c1ccco1.O
Activity (Trypanosoma cruzi [2]): Active
Activity (Salmonella typhimurium [3]): Non-toxic
Activity (Salmonella typhimurium [5]): Non-toxic
Activity (Salmonella typhimurium [9]): Non-toxic
Activity (Salmonella typhimurium [10]): Non-toxic
Activity (Salmonella typhimurium [11]): Non-toxic
Activity (Salmonella typhimurium [12]): Non-toxic
Activity (Salmonella typhimurium [13]): Non-toxic
Activity (Salmonella typhimurium [14]): Non-toxic
Ratio IC50 [16]: > 196
selectivity ratio [17]: > 1000
Activity (Salmonella typhimurium [19]): Non-toxic
Activity (Salmonella typhimurium [21]): Non-toxic
selectivity ratio [22]: > 120
